# Assay results from different studies.
# Compare with care: the assays were run in different laboratories.
# SCN1A: Sodium channel protein type 1 subunit alpha (SCN1A, Homo sapiens, UniProt P35498)
# RIPK2: Receptor-interacting serine/threonine-protein kinase 2 (RIPK2, Homo sapiens, UniProt O43353)
# PTK2: Focal adhesion kinase 1 (PTK2, Homo sapiens, UniProt Q05397)
SMILES,target,test,system,setting,measurement,value
O=C1NC(=O)C(c2ccccc2)(c2ccccc2)N1,SCN1A,"ion current, inhibitor, patch clamp",,3 µM,inhibition,0.654%
CNc1ncc2c(/C=C/C(=O)N3CCC(OC)CC3)nn(Cc3cccc(C(F)(F)F)c3)c2n1,RIPK2,"enzyme activity, inhibitor, radiometric",,1 µM,remaining activity,87%
C=CC(=O)N1CCC(COCC(=O)N2CCN(c3nc(-c4cnc(N)nc4C(F)F)nc(N4CCOC[C@@H]4C)n3)CC2)CC1,RIPK2,"binding, competition with immobilised ligand",,1 µM,remaining binding,95%
COc1cc(-c2cncc3c2CN(C)Cc2cc(N4CCNCC4)ccc2-3)cc(OC)c1OC,PTK2,"enzyme activity, inhibitor",,1 µM,remaining activity,102%
CNC[C@H](O)c1cccc(O)c1,"Alpha-1A adrenergic receptor (ADRA1A, Homo sapiens, UniProt P35348)","calcium signal, agonist",COS-7,,Emax,~80%
Cc1cc([C@@H](C)Nc2ccccc2C(=O)O)c2nc(N3CCC(F)(F)CC3)c(C#N)c(=O)n2c1,PTK2,"binding, competition with immobilised ligand",,10 µM,remaining binding,100%
CC12CC3CC(C)(C1)CC(N)(C3)C2,SCN1A,"ion current, inhibitor, patch clamp",,3 µM,inhibition,0.782%
C[C@H]1O[C@H](O[C@H]2[C@H](O)[C@@H](O)[C@@H](O[C@H]3[C@H](O)[C@@H](O)C(O)O[C@@H]3CO)O[C@@H]2CO)[C@H](O)[C@@H](O)[C@@H]1N[C@H]1C=C(CO)[C@@H](O)[C@H](O)[C@H]1O (stereo partly shown),"Alpha-glucosidase MAL12 (MAL12, Saccharomyces cerevisiae S288c, UniProt P53341)","enzyme activity, inhibitor, absorbance",,1000 µg/mL,inhibition,80.6%
CC(=O)c1c(C)c2cnc(Nc3ccc(N4CCNCC4)cn3)nc2n(C2CCCC2)c1=O,"Cyclin-dependent kinase 5, with p25 (CDK5, Homo sapiens, UniProt Q00535)","enzyme activity, inhibitor, ADP detection",,1 µM,activity vs control,97%
CC(C)NCC(O)COc1cccc2ccccc12 (stereo not shown),SCN1A,"ion current, inhibitor, patch clamp",,3 µM,inhibition,2.62%
